Reference: article PMC11966289 (ACS Omega, 2025)

Tests used:
[1] = In vitro cytotoxicity, Neutral Red assay; format: cell-based; conditions: African green monkey, Vero cells
P. berghei = assay: In vivo antiplasmodial evaluation in the P. berghei-mouse malaria model; parameters: species or system P. berghei (Swiss Webster Hsd:ND4 mice); conditions: for % Parasitemia suppression day 5 / % Parasitemia suppression day 7 / MST (mean survival time) / cure (mice without parasitemia until day 28) / survival (animals survived on day 28/total): oral gavage, mice; for parasitemia suppression: day not given
[2] = system: P. falciparum (D6 strain); assay: In vitro antiplasmodial activity; format: cell-based; conditions: Plasmodium falciparum, D6, 72 h, read-out: P. falciparum (D6 strain) IC50
[3] = system: P. falciparum (W2 strain); assay: In vitro antiplasmodial activity; format: cell-based; conditions: Plasmodium falciparum, W2, 72 h, read-out: P. falciparum (W2 strain) IC50
How it was run: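 Infected erythrocytes (2% hematocrit, 2% parasitemia) in RPMI 1640 with 60 μg/mL amikacin and 10% human serum, exposed to serially diluted test compound under 90% N2/5% CO2/5% O2 at 37 °C for 72 h. Parasite LDH measured with Malstat reagent (30 min, room temperature), then NBT/PES (1 h, dark), stopped with 5% acetic acid, absorbance 650 nm. Triplicates; chloroquine/artemisinin and DMSO controls; IC50 from dose–response.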

[4] = 33.33 mg/kg dose, oral gavage once daily days 0, 1, 2

| Compound | IC50 at 48 h [1] [µg/mL] | % Parasitemia suppression day 5 (P. berghei; 33.3 mg/kg × 3 days) [%] | % Parasitemia suppression day 7 (P. berghei; 33.3 mg/kg × 3 days) [%] | MST (mean survival time) (P. berghei; 33.3 mg/kg × 3 days) [days] | cure (mice without parasitemia until day 28) (P. berghei; 33.3 mg/kg × 3 days) | survival (animals survived on day 28/total) (P. berghei; 33.3 mg/kg × 3 days) | IC50 [2] [nM] | IC50 [3] [nM] | % Parasitemia suppression day 5 (P. berghei; 11.1 mg/kg × 3 days) [%] | % Parasitemia suppression day 7 (P. berghei; 11.1 mg/kg × 3 days) [%] | MST (mean survival time) (P. berghei; 11.1 mg/kg × 3 days) [days] | cure (mice without parasitemia until day 28) (P. berghei; 11.1 mg/kg × 3 days) | survival (animals survived on day 28/total) (P. berghei; 11.1 mg/kg × 3 days) | parasitemia suppression (P. berghei; [4]) [%] | % Parasitemia suppression day 5 (P. berghei; 100 mg/kg × 3 days) [%] | % Parasitemia suppression day 7 (P. berghei; 100 mg/kg × 3 days) [%] | MST (mean survival time) (P. berghei; 100 mg/kg × 3 days) [days] | survival (animals survived on day 28/total) (P. berghei; 100 mg/kg × 3 days) | parasitemia suppression (P. berghei; at all doses (11.1, 33.3, and 100.0 mg/kg)) [%] | cure (mice without parasitemia until day 28) (P. berghei; 100 mg/kg × 3 days) |
| --- | --- | --- | --- | --- | --- | --- | --- | --- | --- | --- | --- | --- | --- | --- | --- | --- | --- | --- | --- | --- |
| CCN(CC)CCCC(C)Nc1ccnc2cc(Cl)ccc12 (stereo not drawn) [CQ, Chloroquine, reference compound] | > 4.76 | 100.00 | 100.00 | 28 | 2/5 | 5/5 | 60 | 853 |  |  |  |  |  |  |  |  |  |  |  |  |
| Cc1cc(N2CCN(CCCNc3ccnc4cc(Cl)ccc34)CC2)nc(N2CCCC2)n1 [Compound 7i, 7-Chloro-N-(3-(4-(6-methyl-2-(pyrrolidin-1-yl)pyrimidin-4-yl)piperazin-1-yl)propyl) quinolin-4-amine] | > 4.76 | 100.00 | 100.00 | 28 | 5/5 | 5/5 | 12 | 19 | 100.00 | 100.00 | 27 | 3/5 | 4/5 | 100 | 100.00 | 100.00 | 22.8 | 5/5 | 100 |  |
| CCN1CCN(c2nc(C)cc(N3CCN(CCNc4ccnc5cc(Cl)ccc45)CC3)n2)CC1 [Compound 7e, 7-Chloro-N-(2-(4-(2-(4-ethylpiperazin-1-yl)-6-methylpyrimidin-4-yl)piperazin-1-yl)ethyl)quinolin-4-amine] | > 4.76 | 100.00 | 100.00 | 28 | 5/5 | 5/5 | 21 | 16 | 94.31 | 41.53 | 21.4 | 0/5 | 2/5 | 100 | 100.00 | 100.00 | 28 |  |  | 5/5 |
| Cc1cc(N2CCN(CCCNc3ccnc4cc(Cl)ccc34)CC2)nc(N2CCSCC2)n1 [Compound 7h, 7-Chloro-N-(3-(4-(6-methyl-2-thiomorpholinopyrimidin-4-yl)piperazin-1-yl)propyl) quinolin-4-amine] | > 4.76 |  |  |  |  |  | 18 | 50 |  |  |  |  |  |  |  |  |  |  |  |  |
